The values below come from ChEMBL document CHEMBL4354846, “1,3-Dipolar Cycloaddition, HPLC Enantioseparation, and Docking Studies of Saccharin/Isoxazole and Saccharin/Isoxazoline Derivatives as Selective Carbonic Anhydrase IX and XII Inhibitors” (J Med Chem, 2020).

In general, IC50 refers to the concentration that inhibits the measured activity by half. In general, Ki refers to the dissociation constant of the complex between target and ligand, obtained from inhibition or displacement.

SMILES strings stand for the structures. Activity calls are given as the source filed them. No cut-off for these calls is given here.

For series [1], the system named is MCF7. Description: Cytotoxicity against human MCF7 cells assessed as reduction in cell viability measured after 72 hrs under hypoxic condition by MTT assay. The format is functional, cell-based. As to conditions: MCF7, 72 h. The method, boiled down: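 MCF7 given CoCl2 100 μM for 48 h to induce hypoxia, then doxorubicin alone at 0.05–200 μM for 72 h. Viability read by MTT: 0.5 mg/mL for 5 h at 37 °C, formazan dissolved in DMSO, absorbance at 570 nm, cell-free wells as background.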

In series [2] the target is Carbonic anhydrase 2 (Homo sapiens, UniProt P00918). Kind of series: Inhibition of recombinant human carbonic anhydrase 2 incubated for 15 mins prior to testing measured for 10 to 100 secs by phenol red-based stopped-flow CO2 hydration assay.
Series [3] has as its target Carbonic anhydrase 9 (Homo sapiens, UniProt Q16790). Description: Inhibition of recombinant human carbonic anhydrase 9 incubated for 15 mins prior to testing measured for 10 to 100 secs by phenol red-based stopped-flow CO2 hydration assay.
The target in series [4] is Carbonic anhydrase 1 (Homo sapiens, UniProt P00915). Description: Inhibition of recombinant human carbonic anhydrase 1 incubated for 15 mins prior to testing measured for 10 to 100 secs by phenol red-based stopped-flow CO2 hydration assay.
Sequence of Carbonic anhydrase 1 (P00915 whole entry): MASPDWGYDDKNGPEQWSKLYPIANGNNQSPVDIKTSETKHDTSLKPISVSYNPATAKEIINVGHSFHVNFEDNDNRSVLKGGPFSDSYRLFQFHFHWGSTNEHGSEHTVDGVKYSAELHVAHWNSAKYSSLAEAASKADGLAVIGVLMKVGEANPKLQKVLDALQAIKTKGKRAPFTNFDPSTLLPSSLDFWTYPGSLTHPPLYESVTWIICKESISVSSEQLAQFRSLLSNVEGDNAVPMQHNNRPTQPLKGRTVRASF
In series [5] the target is Carbonic anhydrase 12 (Homo sapiens, UniProt O43570). Description: Inhibition of recombinant human carbonic anhydrase 12 incubated for 15 mins prior to testing measured for 10 to 100 secs by phenol red-based stopped-flow CO2 hydration assay.
Sequence of Carbonic anhydrase 12 (O43570 whole entry): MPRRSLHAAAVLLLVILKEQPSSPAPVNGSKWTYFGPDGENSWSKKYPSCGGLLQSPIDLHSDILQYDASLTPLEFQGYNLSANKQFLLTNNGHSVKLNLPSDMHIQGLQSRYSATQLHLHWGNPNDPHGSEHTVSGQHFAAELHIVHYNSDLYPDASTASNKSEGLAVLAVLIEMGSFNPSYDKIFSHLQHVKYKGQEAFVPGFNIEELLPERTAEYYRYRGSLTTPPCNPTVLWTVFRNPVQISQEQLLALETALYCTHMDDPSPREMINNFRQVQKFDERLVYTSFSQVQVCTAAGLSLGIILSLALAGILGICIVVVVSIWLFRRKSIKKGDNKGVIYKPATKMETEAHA
Series [6] is described as follows: Cytotoxicity against HGF cells assessed as cell viability at 100 to 200 uM measured after 24 to 48 hrs by MTT assay relative to control. The format is cell-based. As to conditions: human, read-out: Activity. The method, boiled down: (§1)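 Gingival fibroblasts seeded and treated as for LDH: 0.05–200 μM compound, DMSO final 0.2%, read at 24, 48 and 72 h. MTT 0.5 mg/mL for 5 h at 37 °C, formazan dissolved in DMSO, read at 570 nm. Viability normalized to 0.2% DMSO control. One-way ANOVA with Tukey tests.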

Series [7] can be described thus: Cytotoxicity against HGF cells assessed as reduction in LDH release at 0.05 to 200 uM measured after 24 hrs by CytoTox 96 nonradioactive cytotoxicity assay. The format is cell-based. As to conditions: human. In outline: (§2)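 Primary human gingival fibroblasts from healthy donors, in DMEM with 10% FBS at 37 °C, 5% CO2. Treated 24 h after seeding with 0.05–200 μM compound (DMSO final 0.2%). Supernatants collected at 24, 48 and 72 h and spun 450 g for 4 min. LDH measured by a 30-min coupled tetrazolium reaction read at 490 nm, with 690 nm as background. Given as % of lysed-cell positive control.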
On the technique in general: LDH in the medium is a marker of cell lysis.

Series [8] can be described thus: Cytotoxicity against HGF cells assessed as reduction in cell viability at 0.05 to 50 uM measured after 24 to 48 hrs by MTT assay. The format is cell-based. As to conditions: human, 50 to 200 µM; in the assay text read “50 to 200 uM” for “0.05 to 50 uM”. In outline: as §1
(In general: Tetrazolium assays rely on reduction of a dye to a coloured formazan, in cell work by metabolically active cells.)

Series [9] relates to MCF7. Description: Chemosensitization activity in human MCF7 cells assessed as induction of morphological changes by measuring rounded cells at 100 to 200 uM measured after 72 hrs in presence of doxorubicin under hypoxic condition by phase contrast light microscopic analysis. The series is classed as functional, cell-based. The method, boiled down:
(§3)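 MCF7 seeded 10000/well, grown 24 h, then medium with CoCl2 100 μM for 48 h to induce hypoxia. Cells then given compound (0.05–200 μM, DMSO final 0.2%) with doxorubicin 2.5 μM for 72 h. Imaged by phase contrast light microscopy (×20) for cell shape and detachment, before the MTT step.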

Series [10] has as its system MCF7. Description: Chemosensitization activity in human MCF7 cells assessed as reduction in cell viability at 100 to 200 uM measured after 72 hrs in presence of doxorubicin under hypoxic condition by MTT assay. The format is functional, cell-based. In outline: (§4)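 MCF7 in DMEM high glucose with 10% FBS, 37 °C, 5% CO2. Seeded 10000/well for 24 h, then CoCl2 100 μM for 48 h (hypoxia). Treated 72 h with compound 0.05–200 μM plus doxorubicin 2.5 μM, DMSO final 0.2%. MTT 0.5 mg/mL for 5 h at 37 °C, formazan dissolved in DMSO, read at 570 nm. Normalized to DMSO+CoCl2+doxorubicin control. Three experiments; one-way ANOVA with Tukey.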

Series [11] in a line: Cytotoxicity against HGF cells assessed as reduction in cell viability at 0.05 to 5 uM measured after 72 hrs by MTT assay. The format is cell-based. Conditions: human. The method, boiled down: as §1
Series [12] concerns MCF7. Kind of series: Chemosensitization activity in human MCF7 cells assessed as induction of morphological changes by measuring cell detachment at 100 to 200 uM measured after 72 hrs in presence of doxorubicin under hypoxic condition by phase contrast light microscopic analysis. The series is classed as functional, cell-based. In outline: as §3
Series [13] in a line: Cytotoxicity against HGF cells assessed as reduction in cell viability at 100 to 200 uM measured after 72 hrs by MTT assay. The series is classed as cell-based. Conditions: human. The method, boiled down:
as §1

Series [14] in a line: Cytotoxicity against HGF cells assessed as reduction in LDH release at 0.05 to 200 uM measured after 48 to 72 hrs by CytoTox 96 nonradioactive cytotoxicity assay. The series is classed as cell-based. As to conditions: human. In outline:
as §2

Series [15] is described as follows: Cytotoxicity against HGF cells assessed as reduction in LDH release at 0.05 to 200 uM measured up to 72 hrs by CytoTox 96 nonradioactive cytotoxicity assay. The series is classed as cell-based. Conditions: human. The method, boiled down:
as §2

Series [16] in a line: Cytotoxicity against HGF cells assessed as reduction in cell viability at 0.05 to 200 uM measured up to 72 hrs by MTT assay. The format is cell-based. Conditions: human. The method, boiled down: as §1
Series [17] concerns MCF7. Kind of series: Chemosensitization activity in human MCF7 cells assessed as reduction in cell viability at 0.05 to 200 uM measured after 72 hrs in presence of doxorubicin under hypoxic condition by MTT assay. The series is classed as functional, cell-based. The method, boiled down:
as §4

On to `COc1cccc2c1C(=O)c1c(O)c3c(c(O)c1C2=O)C[C@@](O)(C(=O)CO)C[C@@H]3O[C@H]1C[C@H](N)[C@H](O)[C@H](C)O1` [DOXORUBICIN], for which, in [1], the IC50 is 5 to 50 µM.
Consider `COc1ccccc1-c1cc(CN2C(=O)c3ccccc3S2(=O)=O)on1`, for which the Ki in [2] was over 10 µM; in series [3], over 10000 nM; in [4], over 10 µM.
Regarding `O=C1c2ccccc2S(=O)(=O)N1Cc1cc(-c2cccc([N+](=O)[O-])c2)no1`, the figures for the Ki in [2], in series [3] and in [4] were over 10 µM, 230 nM and over 10 µM, respectively.
Consider `COc1ccc(C2=NOC(CN3C(=O)c4ccccc4S3(=O)=O)C2)cc1` (configuration not stated), for which the Ki was 139 nM in series [3], 8.1 nM in series [5] and over 10 µM in [4].
Turning to `COc1ccc(-c2cc(CN3C(=O)c4ccccc4S3(=O)=O)on2)cc1`, the viability at up to 200 µM in series [6] was under 50%. In addition, the Activity result was “Toxic” in [7]; “Toxic” in series [8]; “Non-Toxic” in series [11]; “Toxic” in [13]; “Non-Toxic” in series [14]. Further, the inhibitory constant (Ki) in [2] is over 10 µM; in [3] it was 22.1 nM; in series [4] it was over 10 µM. The outcome in series [9], in series [10] and in [12] was Active.
Take `O=C1c2ccccc2S(=O)(=O)N1CC1CC(c2ccccn2)=NO1` (configuration not stated): the Ki in series [2] was over 10 µM; in series [3] it was 258 nM; in [4] it was over 10 µM.
Turning to `O=C1c2ccccc2S(=O)(=O)N1C[C@@H]1CC(c2cccs2)=NO1`, the Ki in [2] amounted to 0.0131 µM; in series [3], 2.4 nM; in series [4], 0.365 µM.
With `O=C1c2ccccc2S(=O)(=O)N1C[C@H]1CC(c2ccccc2)=NO1`, the Ki in [2] is over 10 µM; in [3], 30 nM; in [5], 48.9 nM; in series [4], over 10 µM.
In the case of `O=C1c2ccccc2S(=O)(=O)N1Cc1cc(-c2cccnc2)no1`, the values for the Ki in series [2], in series [3] and in series [4] were over 10 µM, 86.2 nM and over 10 µM, respectively.
Take `O=C1c2ccccc2S(=O)(=O)N1Cc1cc(-c2ccc([N+](=O)[O-])cc2)no1`: the Activity result in series [15] and in series [16] was “Non-Toxic” each time. Also, the Ki in series [2] and in [4] was over 10 µM throughout. Also, the outcome in series [9] and in [12] was Active. Moreover, in series [17], the result was inactive.
As to `COc1ccccc1C1=NOC(CN2C(=O)c3ccccc3S2(=O)=O)C1` (configuration not stated), the Ki is over 10 µM in series [2], over 10000 nM in series [3], 9.4 nM in series [5] and over 10 µM in series [4].
Consider `O=C1c2ccccc2S(=O)(=O)N1Cc1cc(-c2ccccn2)no1`, for which the figures for the Ki in [2], in series [3] and in series [4] were over 10 µM, 245 nM and over 10 µM, respectively.
Regarding `O=C1c2ccccc2S(=O)(=O)N1Cc1cc(-c2ccccc2)no1`, the Ki in [2] is over 10 µM; in [3] it was 50.9 nM; in series [4], over 10 µM.
For the molecule `O=C1c2ccccc2S(=O)(=O)N1C[C@H]1CC(c2cccs2)=NO1`, the Ki in series [2] was over 10 µM; in series [3], 26.4 nM; in [4], 0.358 µM.
For `O=C1c2ccccc2S(=O)(=O)N1CC1CC(c2cccc([N+](=O)[O-])c2)=NO1` (configuration not stated), the Ki is over 10 µM in [2], 103 nM in series [3] and over 10 µM in series [4].
On to `COc1cccc(-c2cc(CN3C(=O)c4ccccc4S3(=O)=O)on2)c1`, for which the values for the Ki in series [2], in series [3] and in series [4] were over 10 µM, 247 nM and over 10 µM, respectively.
For `COc1cccc(C2=NOC(CN3C(=O)c4ccccc4S3(=O)=O)C2)c1` (configuration not stated), the Ki in series [2] is over 10 µM; in [3] it was over 10000 nM; in series [4] it was over 10 µM.
In the case of `O=C1c2ccccc2S(=O)(=O)N1C[C@@H]1CC(c2ccccc2)=NO1`, the Ki in [2] was over 10 µM; in series [3], 29.3 nM; in series [5], 36.5 nM; in [4], over 10 µM.
In the case of `O=C1c2ccccc2S(=O)(=O)N1Cc1cc(-c2cccs2)no1`, the Ki in series [2] is over 10 µM; in series [3] it was 7.5 nM; in series [4] it was over 10 µM.
As to `O=C1c2ccccc2S(=O)(=O)N1CC1CC(c2ccc([N+](=O)[O-])cc2)=NO1` (configuration not stated), the figures for the Ki in series [2], in [3] and in [4] were over 10 µM, 235 nM and over 10 µM, respectively.
Turning to `O=C1c2ccccc2S(=O)(=O)N1CC1CC(c2cccnc2)=NO1` (configuration not stated), the results for the Ki in series [2], in [3] and in series [4] were over 10 µM, 274 nM and over 10 µM, respectively.
